In ChEMBL document CHEMBL4007437, “High-Potency Phenylquinoxalinone Cystic Fibrosis Transmembrane Conductance Regulator (CFTR) Activators” (J Med Chem, 2017):
The source made the active and inactive calls. The calls are words filed in the database; no cut-off is given here.

Assays:
[1] = target: Cystic fibrosis transmembrane conductance regulator (Homo sapiens, UniProt P13569, H148Q); assay: Activation of human CFTR expressed in FRT cells co-expressing YFP H148Q mutant assessed as increase in forskolin-stimulated iodide influx measured after 10 mins by fluorescence assay; type: cell-based
Outline: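 FRT cells stably coexpressing human wild-type CFTR and YFP-H148Q, near-confluent; washed with PBS, then 10 min in PBS with test compound and 125 nM forskolin. YFP fluorescence recorded 2 s baseline and 12 s after iodide addition (final 140 mM). Iodide influx rates fitted to concentration–response curves for EC50.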

[2] = target: Cystic fibrosis transmembrane conductance regulator (Homo sapiens, UniProt P13569); assay: Activation of human CFTR expressed in forskolin-stimulated basolateral membrane permeabilized FRT cells assessed as increase in short-circuit current amplitude after 30 mins by voltage clamp method; type: cell-based
Outline: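 Short-circuit current in FRT cells expressing human wild-type CFTR grown on porous filters, with a transepithelial chloride gradient and permeabilized basolateral membrane. Low-concentration forskolin added first, then cumulative activator concentrations, finally 10 μM CFTRinh-172. EC50 from concentration–response, mean ± SEM, n = 3.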

[3] = Effect on cAMP levels in Fischer rat thyroid cells at 10 uM incubated for 10 mins by immunoassay; type: ADME, cell-based; conditions: thyroid cell
Outline: (§1)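 FRT cells incubated 10 min with 10 μM compound, without or with 90 nM forskolin, then cellular cAMP measured. Positive controls: forskolin 100 nM and 20 μM, forskolin + IBMX (20 μM + 100 μM). Mean ± SEM, n = 4.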

[4] = Elevation of cytoplasmic calcium levels in Fischer rat thyroid cells at 10 uM after 5 mins by Fluo-4 based fluorescence assay; conditions: thyroid cell
Homo sapiens [5] = species: Homo sapiens; assay: Inhibition of calcium-activated chloride channel in human HT29 cells co-expressing YFP assessed as reduction in ATP-stimulated calcium levels at 10 uM preincubated for 10 mins followed by ATP addition in presence of iodide by fluorescence assay; type: cell-based
Mus musculus [6] = assay: Suppression of constipation in po dosed loperamide-induced CD1 mouse acute constipation model assessed as normalization of stool water content administered 1 hr prior to loperamide addition measured after 3 hrs; type: functional
Outline: (§2)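 CD1 mice, 8–10 weeks; compound or vehicle (saline, 5% DMSO, 10% Kolliphor HS 15) given orally at 0, 0.1, 0.3, 1, 3 or 10 mg/kg 1 h before loperamide 0.3 mg/kg ip. Stool collected 3 h in metabolic cages; weight, pellet count and water content (wet/dry weights). Mean ± SEM, 4 mice per group.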

Homo sapiens [7] = species: Homo sapiens; assay: Activation of calcium-activated chloride channel in human HT29 cells co-expressing YFP at 10 uM after 10 mins presence of iodide by fluorescence assay; type: cell-based
[8] = Effect on forskolin-stimulated cAMP levels in Fischer rat thyroid cells at 10 uM incubated for 10 mins by immunoassay; type: ADME, cell-based; conditions: thyroid cell; outline: as §1
[9] = target: T1, Anoctamin-1 (Homo sapiens) (UniProt Q5XXA6); assay: Inhibition of human TMEM16A expressed in FRT cells co-expressing YFP assessed as decrease in iodide influx at 10 uM measured after 10 mins in presence of ATP by fluorescence assay; type: cell-based
T1 sequence (whole entry): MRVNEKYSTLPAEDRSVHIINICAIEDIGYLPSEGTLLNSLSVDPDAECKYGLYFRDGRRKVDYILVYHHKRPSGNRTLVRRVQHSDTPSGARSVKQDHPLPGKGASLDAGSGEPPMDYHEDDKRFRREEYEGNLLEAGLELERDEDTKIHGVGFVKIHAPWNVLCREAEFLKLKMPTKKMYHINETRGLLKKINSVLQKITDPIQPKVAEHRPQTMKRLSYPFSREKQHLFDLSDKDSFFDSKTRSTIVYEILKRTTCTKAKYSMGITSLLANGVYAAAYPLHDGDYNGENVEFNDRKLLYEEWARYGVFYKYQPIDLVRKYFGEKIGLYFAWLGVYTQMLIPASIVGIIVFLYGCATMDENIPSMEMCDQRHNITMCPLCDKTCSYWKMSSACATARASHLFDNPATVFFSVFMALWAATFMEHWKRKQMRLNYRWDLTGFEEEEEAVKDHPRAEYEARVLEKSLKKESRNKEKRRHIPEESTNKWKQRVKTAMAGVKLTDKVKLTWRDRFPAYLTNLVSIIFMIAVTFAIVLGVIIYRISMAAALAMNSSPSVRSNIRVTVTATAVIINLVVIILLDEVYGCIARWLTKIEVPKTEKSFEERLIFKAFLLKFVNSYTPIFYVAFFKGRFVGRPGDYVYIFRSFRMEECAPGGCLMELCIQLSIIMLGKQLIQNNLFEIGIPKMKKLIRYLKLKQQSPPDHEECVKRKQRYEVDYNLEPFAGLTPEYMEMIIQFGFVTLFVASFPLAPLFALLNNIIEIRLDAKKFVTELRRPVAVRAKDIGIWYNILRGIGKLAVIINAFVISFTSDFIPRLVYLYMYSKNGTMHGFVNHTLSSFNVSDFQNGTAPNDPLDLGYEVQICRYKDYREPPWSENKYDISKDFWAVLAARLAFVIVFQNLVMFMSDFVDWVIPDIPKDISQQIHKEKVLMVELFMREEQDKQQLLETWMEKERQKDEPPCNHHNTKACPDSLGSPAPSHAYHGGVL
Outline: (§3)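 FRT cells coexpressing YFP and TMEM16A; continuous single-well YFP fluorescence for 2 s before and 12 s after addition of iodide solution (final 140 mM iodide). Activation read with iodide alone, inhibition with iodide plus ATP; compound at 10 μM. Iodide influx rate calculated from fluorescence quenching.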

[10] = target: T1, Anoctamin-1 (Homo sapiens); assay: Activation of human TMEM16A expressed in FRT cells co-expressing YFP assessed as increase in iodide influx at 10 uM measured after 10 mins by fluorescence assay; type: cell-based; outline: as §3
Mus musculus [11] = assay: Suppression of constipation in po dosed loperamide-induced CD1 mouse acute constipation model assessed as normalization of pellet number administered 1 hr prior to loperamide addition measured after 3 hrs; type: functional; outline: as §2

Cystic fibrosis transmembrane conductance regulator (Homo sapiens, UniProt P13569, H148Q), sequence (P13569 whole entry, looked up, stated change not applied): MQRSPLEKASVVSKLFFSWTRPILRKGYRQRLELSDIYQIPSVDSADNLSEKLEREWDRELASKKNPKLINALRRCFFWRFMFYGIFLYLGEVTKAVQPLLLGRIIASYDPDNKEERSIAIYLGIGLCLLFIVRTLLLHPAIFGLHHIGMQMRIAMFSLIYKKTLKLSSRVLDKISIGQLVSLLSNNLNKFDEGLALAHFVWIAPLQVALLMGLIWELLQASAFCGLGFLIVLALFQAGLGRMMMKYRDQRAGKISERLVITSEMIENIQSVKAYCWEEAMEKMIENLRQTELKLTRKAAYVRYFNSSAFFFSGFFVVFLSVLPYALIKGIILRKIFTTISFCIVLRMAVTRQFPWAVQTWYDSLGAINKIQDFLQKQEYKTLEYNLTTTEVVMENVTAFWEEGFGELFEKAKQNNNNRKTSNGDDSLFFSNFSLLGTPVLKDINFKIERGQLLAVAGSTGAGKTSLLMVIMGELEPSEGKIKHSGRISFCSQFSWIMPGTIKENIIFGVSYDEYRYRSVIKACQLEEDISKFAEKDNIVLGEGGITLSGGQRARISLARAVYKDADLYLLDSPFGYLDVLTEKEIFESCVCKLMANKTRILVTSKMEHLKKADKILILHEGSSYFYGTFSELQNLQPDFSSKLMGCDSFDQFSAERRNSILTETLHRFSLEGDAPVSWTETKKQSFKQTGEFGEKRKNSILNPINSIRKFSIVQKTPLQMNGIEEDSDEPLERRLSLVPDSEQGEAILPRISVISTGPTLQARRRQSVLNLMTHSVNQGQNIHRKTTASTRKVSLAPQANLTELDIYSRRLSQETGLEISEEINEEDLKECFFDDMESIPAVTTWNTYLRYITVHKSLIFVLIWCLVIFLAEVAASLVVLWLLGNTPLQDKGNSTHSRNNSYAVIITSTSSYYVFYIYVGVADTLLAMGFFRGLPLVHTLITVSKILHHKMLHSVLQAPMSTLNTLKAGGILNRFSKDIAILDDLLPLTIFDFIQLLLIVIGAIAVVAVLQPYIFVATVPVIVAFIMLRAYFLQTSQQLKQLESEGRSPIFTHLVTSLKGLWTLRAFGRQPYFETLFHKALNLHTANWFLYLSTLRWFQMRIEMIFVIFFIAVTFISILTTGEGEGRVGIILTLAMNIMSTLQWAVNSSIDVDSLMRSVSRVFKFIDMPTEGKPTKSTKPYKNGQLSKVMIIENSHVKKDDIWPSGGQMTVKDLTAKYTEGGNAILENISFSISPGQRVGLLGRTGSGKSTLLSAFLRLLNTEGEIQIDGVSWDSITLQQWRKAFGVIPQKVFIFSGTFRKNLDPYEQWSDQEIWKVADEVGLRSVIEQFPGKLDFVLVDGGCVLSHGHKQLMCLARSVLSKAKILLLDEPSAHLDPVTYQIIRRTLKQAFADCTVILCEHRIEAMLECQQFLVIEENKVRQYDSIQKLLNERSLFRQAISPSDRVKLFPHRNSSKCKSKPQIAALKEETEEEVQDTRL

Row | EC50 ([1]; read-out: EC50) | SMILES | also measured
1 | > 10 µM | O=[N+]([O-])c1ccc2nc3n(Cc4ccccc4)c4ccc(C(F)(F)F)cc4nc-3c2c1 | –
2 | > 10 µM | Cc1cc2nc(-c3cccc([N+](=O)[O-])c3)c(=O)n(Cc3ccccc3)c2cc1C | –
3 | 0.82 µM | CC(=O)Nc1ccc([N+](=O)[O-])cc1-c1nc2cccc3c2n(c1=O)CCO3 | –
4 | – | O=c1c(-c2cccc([N+](=O)[O-])c2)nc2ccccc2n1Cc1cccc2ccccc12 | EC50 [1]: Not Active
5 | – | O=c1c(-c2cccc([N+](=O)[O-])c2)nc2ccc(Br)cc2n1Cc1ccccc1 | EC50 [1]: Not Active
6 | > 10 µM | Nc1ccc([N+](=O)[O-])cc1-c1nc2cccc3c2n(c1=O)C(c1ccccc1)CO3 (centres undefined) | –
7 | 1 µM | N#Cc1cccc(-c2nc3ccccc3n(Cc3ccccc3)c2=O)c1 | –
8 | > 10 µM | O=C(O)c1ccc([N+](=O)[O-])c(-c2nc3ccccc3n(Cc3ccccc3)c2=O)c1 | –
9 | > 10 µM | O=c1c(-c2cccc([N+](=O)[O-])c2)nc2cc(F)c(F)cc2n1Cc1ccccc1 | –
10 | > 10 µM | O=c1c(-c2cccc([N+](=O)[O-])c2)nc2cc(Cl)c(Cl)cc2n1Cc1ccccc1 | –
11 | 0.01 µM | O=c1c(-c2cccc([N+](=O)[O-])c2)nc2ccccc2n1Cc1cccs1 | Activity [2]: Dose-dependent effect; EC50 [2]: 0.07 µM
12 | 9.9 µM | COC(=O)c1ccc([N+](=O)[O-])c(-c2nc3ccccc3n(Cc3ccccc3)c2=O)c1 | –
13 | – | O=c1c(-c2cccc([N+](=O)[O-])c2)nc2ccccc2n1Cc1ccccc1 | Activity [3]: Non-Toxic; Activity [4]: Non-Toxic; inhibition (Homo sapiens [5]): inactive; ED50 (Mus musculus [6]): < 1 mg/kg; Activity (Homo sapiens [7]): inactive; Activity [8]: Non-Toxic; inhibition [9]: inactive; Activity [2]: Dose-dependent effect; Activity [10]: inactive; ED50 (Mus musculus [11]): < 1 mg/kg
14 | > 10 µM | Cn1c(=O)c(-c2cccc([N+](=O)[O-])c2)nc2ccccc21 | –
15 | > 10 µM | Cc1cccc2nc(-c3cccc([N+](=O)[O-])c3)c(=O)n(Cc3ccccc3)c12 | –
16 | > 10 µM | Nc1ccc(C(=O)O)cc1-c1nc2ccccc2n(Cc2ccccc2)c1=O | –
17 | > 10 µM | O=c1[nH]c2ccccc2nc1-c1cccc([N+](=O)[O-])c1 | –
18 | > 10 µM | Fc1ccc2nc3n(Cc4ccccc4)c4ccc(C(F)(F)F)cc4nc-3c2c1 | –
